Consider 15 molecules from ChEMBL document CHEMBL5244226, “Cyathane Diterpenes from Cultures of the Bird's Nest Fungus Cyathus hookeri and Their Neurotrophic and Anti-neuroinflammatory Activities” (J Nat Prod, 2019).

The source made the active and inactive calls. The calls are words filed in the database; no cut-off is given here. Where only a bound is given, the exact number is not on record here.

Series [1] deals with BV-2. The series is described as follows: Antineuroinflammatory activity in mouse BV-2 cells assessed as inhibition of LPS-induced NO production measured after 24 hrs by Griess reagent based assay. The series is classed as functional, cell-based. The conditions noted are these: BV-2, 24 h. The method, boiled down: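 BV-2 murine microglia in DMEM with 10% heat-inactivated FBS, seeded 2 × 10^4/well and grown 24 h at 37 °C. Then co-treated 24 h with LPS (E. coli 0111:B4, 1 μg/mL) plus test agent in DMSO. Controls were DMSO+LPS and quercetin. Supernatant nitrite by Griess reaction, A540, against a sodium nitrite standard curve. IC50 is the concentration halving NO output.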

In series [2] the test system is PC-12. The series is described as follows: Neurotrophic activity in rat PC-12 cells assessed as induction of NGF-mediated neurite outgrowth at 10 uM measured after 48 hrs by microscopic analysis. The series is classed as functional, cell-based. The procedure, abridged:
(§1)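 PC-12 cells (rat) grown in DMEM with 10% heat-inactivated horse serum and 5% FBS at 37 °C, 5% CO2. Plated 1 × 10^4/well on poly-L-lysine for 24 h, then 14 h in low-serum medium (2% HS, 1% FBS). Treated 48 h with compound (DMSO) plus NGF 20 ng/mL; NGF alone as positive control. Triplicate wells, 10 random phase-contrast fields per well, ≥100 cells per field. Neurite-bearing cells counted as percentage of total.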

The subject of series [3] is PC-12. The series is described as follows: Neurotrophic activity in rat PC-12 cells assessed as induction of NGF-mediated neurite outgrowth by measuring neurite bearing cells at 5 uM measured after 48 hrs by microscopic analysis (reference value: 15.7 +/- 0.1%). It is filed as functional. The procedure, abridged: as §1
The subject of series [4] is PC-12. The series is described as follows: Neurotrophic activity in rat PC-12 cells assessed as induction of NGF-mediated neurite outgrowth by measuring neurite bearing cells at 10 uM measured after 48 hrs by microscopic analysis (reference value: 15.7 +/- 0.1%). It is filed as functional. The procedure, abridged:
as §1

Series [5] concerns PC-12. The series is described as follows: Cytotoxicity against rat PC-12 cells at 10 uM. The series is classed as toxicity, cell-based. The conditions noted are these: pc-12, 10 µM.

On to `CC1=CC(=O)[C@]2(C)CC[C@@]3(C)CCC(C(C)C)=C3[C@H]2CC1`, for which the IC50 in series [1] came to 27.8 µM. Further, in series [2], the result was Active.
The like results for `COC(OC)C1=C[C@H](O)[C@]2(C)CC[C@@]3(C)CCC(C(C)C)=C3[C@H]2C[C@H]1OC` were, in that order, 36.8 µM and “Active”.
For `CC(C)C1=C2[C@H]3C[C@H]4O[C@](O)([C@H](O)[C@@H]4C4O[C@@H](C)[C@@H](C)O4)[C@]3(C)CC[C@@]2(C)CC1` (some centres not stated), in series [1], the IC50 turned out to be 15.5 µM. Besides, in series [2], the result was Active.
For `CC(C)C1=C2[C@H]3C[C@H]4O[C@](O)(C=C4COC(=O)C(C)O)[C@]3(C)CC[C@@]2(C)CC1` (some centres not stated), the 50% inhibitory concentration (IC50) in series [1] was found to be 27.3 µM. Besides, the outcome in series [2] was Active. Besides, the Activity amounted to 28.1% in series [3] and 32% in series [4].
`CC(C)C1=C2[C@H]3C[C@H]4O[C@](O)(C=C4C4O[C@@H](C)[C@@H](C)O4)[C@]3(C)CC[C@@]2(C)CC1` (some centres not stated): in series [1], the IC50 worked out at 12 µM. In series [2], the outcome was Active.
For the molecule `CO[C@@H]1C(C=O)=CC[C@@H]2C3=C(C(C)C)CC[C@]3(C)CC[C@@]2(C)[C@H]1O`, in series [1], the half-inhibitory concentration (IC50) turned out to be 9.1 µM. Besides, in series [5], the Activity result was “Toxic”.
`CC1=C[C@H](O)[C@]2(C)CC[C@@]3(C)CCC(C(C)C)=C3[C@H]2CC1`: in series [1], the 50% inhibitory concentration (IC50) was determined as 32.8 µM. Moreover, the result in series [2] was Active.
As for `CC(C)[C@]12CC[C@]3(C)CC[C@@]4(C)C(=O)C=C(CO)[C@H](O)C[C@@H]4[C@@]31O2`, the half-inhibitory concentration (IC50) in series [1] was above 50 µM. For the same molecule, the outcome in series [2] was Active.
Consider `CC(C)C1=C2[C@H]3C[C@H]4O[C@](O)(C=C4C(=O)O)[C@]3(C)CC[C@@]2(C)CC1`, for which, in series [1], the IC50 was above 50 µM. Besides, the outcome in series [2] was Active.
With `CC(C)C1=C2[C@H]3C[C@H]4O[C@](O)([C@H](O)[C@@H]4CO)[C@]3(C)CC[C@@]2(C)CC1`, the IC50 in series [1] is above 50 µM. Further, the result in series [2] was Active.
Consider `CO[C@H]1C[C@@H]2C3=C(C(C)C)CC[C@]3(C)CC[C@@]2(C)[C@@H](O)C=C1C=O`, for which, in series [1], the IC50 was determined as 6.9 µM. Also, the Activity result in series [5] is on record as “Toxic”.
Regarding `CC(C)C1=C2[C@H]3CC=C(C=O)CC(=O)[C@]3(C)CC[C@@]2(C)CC1`, the IC50 in series [1] is 10.9 µM. Besides, the outcome in series [2] was Active.
On the same counts, the results for `CC(C)C1=C2[C@H]3C[C@H]4O[C@](O)([C@H](O)[C@H]4CO)[C@]3(C)CC[C@@]2(C)CC1` are above 50 µM and “Active”.
Regarding `CC(C)C1=C2[C@H]3C[C@@H](O)C(CO)=C[C@H](O)[C@]3(C)CC[C@@]2(C)CC1`, the IC50 in series [1] came to 22.1 µM. Besides, in series [2], the result was Active.
On to `CO[C@H]1C(=O)[C@]2(C)CC[C@@]3(C)CCC(C(C)C)=C3[C@H]2CC=C1C=O`, for which, in series [1], the IC50 was 19.7 µM. For the same molecule, the outcome in series [2] was Active.
